Arr AP2 block – blocks beta-arrestin peptide binding to AP2 adaptin; AID 504490; FITC-arrestin peptide / GST-AP2 beads, flow cytometry; AP2 beta2 appendage carries R879A mutation; inhibition, % at 10 µM; 340,000 compounds, 0.31% hits;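 active = inhibition above a set limit, near 3 SD of compounds lacking own fluorescence, cut at about 54% in these data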;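 note: plate controls were DMSO wells for no effect and 5 µM unlabelled arrestin peptide for full effect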
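System: GST-AP2 R879A glutathione beads; medium: PBS, Tween 20 0.05%, BSA 0.1%; reagent: fluorescein-tagged arrestin peptide at 50 nM final; schedule: pre-incubation 12 min, peptide binding 1 h, room temperature; detection: flow cytometry, FL1 (488/535 nm); read-out: inhibition as reduced fluorescein signal on beads, percent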
iPSC survival up – hiPSC single-cell survival enhancement. ATPlite luminescence; 100% = ROCK inhibitor wells, 0% = DMSO. survival enhancement, % at 20 µM. 360,000 compounds, 0.044% hits. AID 602274; in the data active = survival enhancement above about 18%;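 note: cells exposed to compounds for 16 hours before the ATP read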
ABCB6 inh 2 – blocks the human ABCB6 transporter; Q9NP58; K562-ABCB6 porphyrin accumulation, flow cytometry, 1 h; stronger effect = lower value; fluorescence ratio to DMSO, % at 10 µM; 360,000 compounds, 0.19% hits; AID 602162;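 active = fluorescence ratio to DMSO below 75%, the collection mean minus 3 SD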;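 note: signal is porphyrin accumulated inside mitochondria; 100% equals median channel fluorescence of DMSO control wells; lower ratio means ABCB6 inhibition with less porphyrin fluorescence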
PG9 Ab binder – binds the HIV-1 gp120 antibody PG9; 360,000 compounds, 0.43% hits; AID 624416; inhibition, % at 6.7 µM; TR-FRET gp120-PG9 antibody binding; in the data active = inhibition above about 8.5%
Arr-AP2 CP1 – blocks beta-arrestin peptide binding to human AP2 | shares compounds with Arr AP2 block | GST-AP2 beads, FITC arrestin peptide binding, flow cytometry; GST-fused beta2-adaptin appendage, R879A mutant | inhibition, % at 10 µM | 1,300 compounds, 2% hits | AID 504908;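 active = inhibition above a set limit, roughly 3 SD of non-fluorescent compound noise, cut at about 38% in these data; inactive = inhibition at or below that limit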;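 note: loss of bead fluorescence from 50 nM FITC arrestin peptide bound to appendage; 0% = negative control wells and 100% = excess unlabelled arrestin peptide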
GST-FITC bead – GST-GSH bead binding interference, counter-screen; inhibition, % at 10 µM; 1,300 compounds, 2% hits; AID 588338; GST-fluorescein binding to GSH beads, fluorescence; shares compounds with Arr AP2 block;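 active = inhibition above 50%, about 3 SD of the inhibition seen with non-fluorescent compounds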;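 note: fluorescein maleimide labelled GST captured on 4 micron glutathione beads; higher means more loss of bead fluorescence from quenching or blocked binding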
Numbers without * were called inactive; x = no result shown. Sampled rows, rich in hits. Any-hit rate of the full collection: about 0.89%.

SMILES	Arr AP2 block	iPSC survival up	ABCB6 inh 2	PG9 Ab binder	Arr-AP2 CP1	GST-FITC bead
COC(=O)c1cc2c(c3c4cc(F)ccc4n(S(=O)(=O)c4ccccc4)c13)C(=O)N(C)C2	x	x	x	0	x	x
O=C(c1ccco1)N1CCCC(N2CCN(c3ccccc3F)CC2)C1 (stereo not given)	-16	0	95	-1	x	x
O=C(c1ccco1)N(Cc1cc2ccccc2[nH]c1=O)C1CCCCC1	79*	-3	98	0	17	-9
COC(=O)C1=C(C)N(Cc2ccccc2C(F)(F)F)C(=NCc2ccccc2C(F)(F)F)NC1c1ccc(C(F)(F)F)cc1 (stereo not given)	x	x	x	-1	x	x
O=C(CSc1nnc(-c2n[nH]c3ccccc23)n1-c1ccccc1)Nc1cccc(Cl)c1	-3	1	98	2	x	x
COc1ccc(CNC(=O)[C@H](C)NC(=O)C2CC(=O)N(c3ccc4c(c3)OCO4)C2)cc1 (stereo not given in full)	55*	0	99	-1	1	1
Cc1ccc(NC(=O)CNS(=O)(=O)c2ccc(F)cc2)cc1C	55*	0	93	1	-7	-5
COC(=O)C1=C(C)N(Cc2cccc(C(F)(F)F)c2)C(=NCc2ccc3c(c2)OCO3)NC1c1ccc(Cl)cc1 (stereo not given)	x	x	x	3	x	x
COC(=O)c1cc2c(c3c4cc(OC)ccc4n(S(=O)(=O)c4ccc(F)cc4)c13)C(=O)N(Cc1ccccc1)C2	x	x	x	0	x	x
Cc1cc(C)c(NC(=O)CC(=O)c2ccccc2)c(Cl)c1	-12	0	85	-1	11	-5
Cc1ccc(NC(=O)c2cc(=O)[nH]c3ccc(S(=O)(=O)N4CCOCC4)cc23)cc1	-1	0	96	-2	x	x
CC(=O)c1ccccc1NC(=O)c1cc(S(=O)(=O)N2CCOCC2)ccc1N1CCCC1	-1	0	102	1	1	-7
O=C(C(=O)N1CCN(S(=O)(=O)c2cccc3ccccc23)CC1)c1cccc(C(F)(F)F)c1	x	x	x	-2	x	x
Cc1ccccc1S(=O)(=O)N1CCCc2nc(-c3ccccc3)ccc21	x	x	x	0	x	x
COc1ccc(NC(=O)Nc2cnccn2)cc1OC	-9	0	90	-1	-3	8
CCc1ccc2[nH]c(=O)c(CN(CCN3CCCC3)C(=O)NC3CCCCC3)cc2c1	-2	-2	103	0	18	1
NC(=O)c1c(N)[nH]c(C(=O)c2ccccc2)c1-c1ccccc1	x	x	x	0	x	x
CC(NC(=O)C(C)N1CCN(Cc2ccccc2)CC1)c1ccccc1 (stereo not given)	-3	-1	97	1	x	x
O=C(Cn1cccc1C(=O)c1ccccc1)NCCc1ccccc1	5	0	99	2	x	x
COC(=O)c1c(NC(=O)COC(=O)CCNS(=O)(=O)c2ccc(NC(C)=O)cc2)sc(C)c1C	3	2	95	1	x	x
Cc1cc(Oc2cccnc2)ccc1NC(=O)Cc1c(C)[nH]c2ccccc12	x	x	x	-2	x	x
Cc1cnc(NC(=O)Nc2ccccc2)c(C)n1	-3	0	110	-1	-14	-2
CCn1c(=O)n(CC)c2cc(N3CCCC3)c(NC(=O)c3ccc(C)c([N+](=O)[O-])c3)cc21	70*	0	95	-6	0	-7
O=C(N=Nc1c(O)[nH]c2ccccc12)c1cccc(S(=O)(=O)Nc2ccccc2Cl)c1	7	2	98	-1	x	x
Cc1ccc2[nH]c(=O)c(CN(CCCN3CCOCC3)C(=O)NC3CCCCC3)cc2c1	-19	1	95	1	-9	-6
SMILES	Arr AP2 block	iPSC survival up	ABCB6 inh 2	PG9 Ab binder	Arr-AP2 CP1	GST-FITC bead
COc1cccc(CNC(=O)[C@H]2CCCN2C(=O)[C@H]2CCCN2C(=O)c2ccccc2C(F)(F)F)c1	x	x	x	0	x	x
Cc1[nH]nc2c1C(c1ccc(F)cc1)N(Cc1ccccc1)C2=O (stereo not given)	x	x	x	-1	x	x
CC(C)CN1CCC(=O)N(CCOc2ccccc2)CC1	57*	-1	97	-1	9	-1
CCOC(=O)c1ccccc1NC(=O)c1cc(S(=O)(=O)N2CCOCC2)ccc1F	-2	5	99	0	x	x
COc1ccc2c(-c3ccccc3)cc(SCC(=O)N(C)C)nc2c1	-9	1	98	-2	x	x
COC(=O)C1=C(C)N(C)C(=NCc2ccc(C(F)(F)F)cc2)NC1c1cccc(Cl)c1 (stereo not given)	x	x	x	0	x	x
C[C@H](CO)N1C[C@H](C)[C@@H](CN(C)C(=O)NC2CCCCC2)OCc2cn(nn2)CCCC1=O	x	x	x	2	x	x
CN(N=Cc1ccccc1O)C(=O)c1ccccc1N	x	x	x	-2	x	x
CC(C)c1ccc(NC(=O)Nc2cnccn2)cc1	-7	0	95	-2	-2	-5
COc1ccc(NC(=O)CSc2nnc(-c3ccccn3)n2N)cc1	-4	0	98	1	x	x
COc1ccc(CCNC(=O)c2cc(S(=O)(=O)N3CCOCC3)ccc2N2CCCC2)cc1OC	-11	0	81	0	-11	2
COc1ccc(NC(=O)c2cc3c([nH]c4ccccc43)c(C)n2)cc1	12	-2	105	-1	x	x
CC1=C[C@@H]2[C@H]3C(=O)N(Cc4ccccc4)C(=O)[C@H]3[C@@H]1[C@@H]1O[C@@]3(C(=O)N(C)c4ccccc43)C3=C(CCCC3=O)N21	x	x	x	1	x	x
O=C(c1ccc(Cn2cc([N+](=O)[O-])cn2)o1)N1N=C(C(F)F)CC1(O)C(F)F (stereo not given)	-2	3	99	x	x	x
Cn1c(C(=O)NC2CCCCC2)cc2c(=O)n3ccccc3nc21	60*	0	100	3	-2	-5
CC(C)NC(=O)NC(=O)CSc1nnc(C(F)(F)F)n1C	66*	0	100	2	-3	-7
Cc1cccc(CN2CCN(C(C)C(=O)NC(C)c3ccccc3)CC2)c1 (stereo not given)	56*	0	101	-1	-10	-8
CC(C)CCSc1nc2[nH]ncc2c(=O)[nH]1	59*	-3	95	-3	5	6
Cc1ccc(C2CC(c3cccs3)=NN2C(=O)CSc2nc3ccccc3o2)cc1 (stereo not given)	62*	5	96	-1	-1	-7
CC1CN(S(=O)(=O)c2ccc(CN3C(=O)c4cccnc4C3=O)cc2)c2ccccc2O1 (stereo not given)	59*	1	97	1	-3	-5
COC(=O)[C@]12C[C@H](CC(=O)NCc3cccs3)C(=O)N(CCC3=CCCCC3)C1=C[C@H](COCc1ccccc1)O[C@@H]2C	x	x	x	-2	x	x
Nc1[nH]c(C(=O)c2ccc(Br)cc2)c(-c2ccccc2Cl)c1C(=O)NCCc1c[nH]c2ccccc12	x	x	x	0	x	x
C#CCN1C(=O)[C@]2(OCCC=C[C@H]2C)c2cc(OC)ccc21	x	x	x	0	x	x
C=CCSc1nnc(NC(=O)C2CC(=O)N(Cc3ccc(C)cc3)C2)s1 (stereo not given)	56*	4	101	1	-11	0
CC(C)Cn1c(N)c(C(=O)COC(=O)c2ccc(O)cc2O)c(=O)n(C)c1=O	-6	0	92	-3	5	-6
COc1ccc(CN2C(=O)c3cccnc3C2=O)cc1S(=O)(=O)N1CC(C)Oc2ccccc21 (stereo not given)	23	0	96	1	x	x
CN(C)c1cc2c(cc1NC(=O)c1ccccc1Cl)n(C)c(=O)n2C	-1	1	98	-3	4	-14

Screens deposited in PubChem BioAssay by several laboratories.
